Data published in PMC4357494 (Journal of molecular biology, 2014).
One block for each molecule: values may come before it. Where a SMILES comes first, the peptide text is derived from it.

Legend:
Bcl-xL (residues 1-209) [1] = target: T1, Bcl-xL (residues 1-209) (Homo sapiens, UniProt Q07817); experiment: Fluorescence polarization competition binding assay, Bcl-xL
[2] = target: OCI-Ly1 cells (Bcl-2 dependent) (Homo sapiens, UniProt P10415)
Bcl-2 (residues 1-217) [3] = target: T2, Bcl-2 (residues 1-217) (Homo sapiens, UniProt P10415); experiment: Fluorescence polarization competition binding assay, Bcl-2
T2 sequence (P10415 1-217): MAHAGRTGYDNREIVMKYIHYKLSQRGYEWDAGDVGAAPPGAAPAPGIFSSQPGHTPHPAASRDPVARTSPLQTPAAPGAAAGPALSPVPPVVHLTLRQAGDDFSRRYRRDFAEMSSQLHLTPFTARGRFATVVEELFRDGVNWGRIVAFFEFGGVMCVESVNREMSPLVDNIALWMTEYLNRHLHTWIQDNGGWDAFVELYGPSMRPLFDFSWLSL
How it was run: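 Human Bcl-2 (residues 1-217), expressed in E. coli. Buffer: 20 mM sodium phosphate, 50 mM NaCl, 1 mM EDTA, 0.001% Triton X, 5% DMSO, pH 7.8, 25 °C. Competition: test peptide serially diluted, 10 nM fluorescein Bim-BH3 added, 15 min at RT, then 50 nM Bcl-2 (final). Anisotropy read over 2-48 h, then curves fit. Direct: titrated protein, 10 nM probe, read 4-24 h.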

[4] = tested on: Bcl-2 3256 cells (Bcl-2 dependent)
[5] = tested on: Mcl-1 2640 cells (Mcl-1 dependent); experiment: BH3 profiling, Mcl-1 2640; assay type: cell-based, murine; settings: 5 μM peptide
How it was run: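 Myc-driven murine leukemia line, Mcl-1 dependent, grown in RPMI 1640 with 10% FBS and […] 2-mercaptoethanol. Permeabilized cells at 2×10^4/well, triplicate wells, exposed to peptides including 5 μM. JC-1 read-out; depolarization expressed as percentage relative to FCCP (full) and DMSO (none). At least three biological replicates.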

Bcl-xL = experiment: Yeast-surface display, dual color fluorescence binding with competitors; parameters: species or system human; settings: 100-fold excess of each competitor, yeast-displayed peptide
How it was run: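 Yeast displaying BH3 peptides incubated with 10 nM Bcl-xL plus 1 μM each of Mcl-1, Bfl-1, Bcl-2 and Bcl-w, competitors premixed. Proteins are E. coli-expressed human constructs. Detection uses primary and labeled secondary antibodies: FITC marks peptide expression, APC marks receptor binding. Flow cytometry with 488 and/or 561 nm excitation.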

[6] = target: primary human platelets (Bcl-xL dependent) (Homo sapiens, UniProt Q07817); settings: primary human platelet samples
Chain of primary human platelets (Bcl-xL dependent) (Q07817 1-209): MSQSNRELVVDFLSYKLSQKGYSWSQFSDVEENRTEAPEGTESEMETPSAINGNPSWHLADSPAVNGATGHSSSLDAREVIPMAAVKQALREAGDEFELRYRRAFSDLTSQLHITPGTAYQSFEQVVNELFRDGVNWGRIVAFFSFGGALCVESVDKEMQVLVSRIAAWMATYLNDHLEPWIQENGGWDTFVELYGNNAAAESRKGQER

Bcl-w (residues 1-164) = target: T3, Bcl-w (residues 1-164) (Homo sapiens, UniProt Q92843); experiment: Fluorescence polarization competition binding assay, Bcl-w
T3 sequence (Q92843 1-164): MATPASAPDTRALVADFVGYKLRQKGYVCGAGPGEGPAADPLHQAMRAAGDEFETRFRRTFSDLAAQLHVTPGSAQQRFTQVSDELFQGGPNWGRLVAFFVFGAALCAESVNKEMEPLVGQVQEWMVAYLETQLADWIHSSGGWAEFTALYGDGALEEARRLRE
How it was run: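 E. coli-expressed Bcl-w (residues 1-164), 50 nM final, competed against 10 nM N-terminal fluorescein 18-mer Bim-BH3. Unlabeled peptide serially diluted and premixed with tracer 15 min before protein. Buffer: 20 mM sodium phosphate, 50 mM NaCl, 1 mM EDTA, 0.001% Triton X, 5% DMSO, pH 7.8, 25 °C.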

Mcl-1 (residues 172-327) = Mcl-1 (residues 172-327) (Homo sapiens, UniProt Q07820); experiment: Fluorescence polarization binding assay, Mcl-1; settings: for competition with fluorescently labeled Bim-BH3 for binding to Mcl-1 (in words): FP competition
Chain of Mcl-1 (residues 172-327) (Q07820 172-327): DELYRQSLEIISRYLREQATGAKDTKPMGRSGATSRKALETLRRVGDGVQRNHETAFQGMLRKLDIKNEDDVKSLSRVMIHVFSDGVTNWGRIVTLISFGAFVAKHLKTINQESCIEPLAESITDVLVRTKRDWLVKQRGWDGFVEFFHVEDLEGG
How it was run: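 E. coli-expressed Mcl-1 (residues 172-327) in competition FP: 20 mM sodium phosphate, 50 mM NaCl, 1 mM EDTA, 0.001% Triton X, 5% DMSO, pH 7.8, 25 °C. Serially diluted unlabeled peptide plus 10 nM fluorescein tracer, 15 min, then protein. Tracer is 18-mer Bim-BH3 with 50 nM Mcl-1, or 23-mer Hrk-BH3 with 500 nM Mcl-1.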

DHL10 cells = experiment: BH3 profiling, DHL10; assay type: cell-based; settings: Bax- and Bak-deleted cell line
How it was run: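 Test peptides (N-acetylated, C-amidated) titrated onto permeabilized Su-DHL10 cells (RPMI 1640, 10% FBS), 2×10^4 cells/well, triplicate wells per concentration. JC-1 fluorescence gives membrane-potential loss, normalized as 1 – [(Dsample–DFCCP)/(DDMSO–DFCCP)] against FCCP and DMSO. EC50 from global fit with linked baselines; at least three biological replicates, 2-3 days of culture apart.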

Bcl-xL (residues 1-209) [7] = target: T1, Bcl-xL (residues 1-209); experiment: fluorescence polarisation
Bcl-2 (residues 1-217) [8] = target: T2, Bcl-2 (residues 1-217); experiment: fluorescence polarisation
[9] = target: MDA-MB-231 cells (Bcl-xL dependent) (Homo sapiens, UniProt Q07817)
Chain of MDA-MB-231 cells (Bcl-xL dependent) (Q07817 1-209): as the sequence (Q07817 1-209) above

Bcl-xL (residues 1-209) [10] = target: Bcl-xL (residues 1-209) (human, UniProt Q07817-1 1-209); experiment: fluorescence polarisation
Chain of Bcl-xL (residues 1-209) (human, UniProt Q07817-1 1-209) (Q07817 1-209): as above

Bcl-2 (residues 1-217) [11] = target: Bcl-2 (residues 1-217) (human, UniProt P10415 1-217); experiment: fluorescence polarisation
Chain of Bcl-2 (residues 1-217) (human, UniProt P10415 1-217) (P10415 1-217): as the sequence (P10415 1-217) above

[12] = FP competition with fluorescein 18-residue Bim-BH3

T1 sequence (Q07817 1-209): as the sequence (Q07817 1-209) above
Chain of OCI-Ly1 cells (Bcl-2 dependent) (P10415 whole entry, the tested form may be a part): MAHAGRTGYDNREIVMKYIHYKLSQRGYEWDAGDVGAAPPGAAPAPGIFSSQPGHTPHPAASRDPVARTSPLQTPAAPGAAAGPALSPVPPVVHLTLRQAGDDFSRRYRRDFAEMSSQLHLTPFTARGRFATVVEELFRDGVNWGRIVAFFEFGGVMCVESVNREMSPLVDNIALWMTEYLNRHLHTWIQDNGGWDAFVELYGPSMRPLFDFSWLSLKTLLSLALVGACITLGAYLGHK

Ki (Bcl-xL (residues 1-209) [1]): 0.4 nM
weaker response than XXA1_Y4eK [2]: 3-4 fold
Ki (Bcl-2 (residues 1-217) [3]): 430 nM
specificity for Bcl-xL over Bcl-2 (Bcl-2 (residues 1-217) [3]; ratio of FP binding constants): ~ 1000 fold
Molecule: CC[C@H](C)[C@H](NC(=O)[C@H](CCC(=O)O)NC(=O)[C@@H]1CCCN1C(=O)[C@H](CCCNC(=N)N)NC(C)=O)C(=O)N[C@@H](Cc1c[nH]c2ccccc12)C(=O)N[C@@H](Cc1ccc(O)cc1)C(=O)N[C@@H](C)C(=O)N[C@@H](CCC(N)=O)C(=O)NCC(=O)N[C@@H](CC(C)C)C(=O)N[C@@H](CCCCN)C(=O)N[C@@H](CCCNC(=N)N)C(=O)N[C@@H](Cc1ccccc1)C(=O)NCC(=O)N[C@@H](CC(=O)O)C(=O)N[C@@H](CCC(=O)O)C(=O)N[C@@H](Cc1ccccc1)C(=O)N[C@@H](CC(N)=O)C(=O)N[C@@H](C)C(=O)N[C@@H](Cc1ccc(O)cc1)C(=O)N[C@@H](CCCCN)C(N)=O [Y4eK_21] (Ac-RPEIWYAQGLKRFGDEFNAYK-NH2)

EC50 [4]: 540 ± 183 nM
Ki (Bcl-xL (residues 1-209) [1]): ≤ 0.1 nM
affinity for Bcl-xL (in words) (Bcl-xL (residues 1-209) [1]; [12]): sub-nanomolar
Kd (Bcl-2 (residues 1-217) [3]): ~17 nM
depolarization of platelets (in words) [6]: potent depolarization
weakening of binding to Bcl-w relative to Bim-BH3 (Bcl-w (residues 1-164); four mutations combined): ~ 150 fold
competition with fluorescently labeled Bim-BH3 for binding to Mcl-1 (in words) (Mcl-1 (residues 172-327)): Neither XXA1 nor XXA1_G2gE could compete
Molecule: CC[C@H](C)[C@H](NC(=O)[C@H](CCC(=O)O)NC(=O)[C@@H]1CCCN1C(=O)[C@H](CCCNC(=N)N)NC(C)=O)C(=O)N[C@@H](Cc1c[nH]c2ccccc12)C(=O)N[C@@H](Cc1ccc(O)cc1)C(=O)N[C@@H](C)C(=O)N[C@@H](CCC(N)=O)C(=O)NCC(=O)N[C@@H](CC(C)C)C(=O)N[C@@H](CCCCN)C(=O)N[C@@H](CCCNC(=N)N)C(=O)N[C@@H](Cc1ccccc1)C(=O)NCC(=O)N[C@@H](CC(=O)O)C(=O)N[C@@H](CCC(=O)O)C(=O)N[C@@H](Cc1ccccc1)C(=O)N[C@@H](CC(N)=O)C(=O)N[C@@H](C)C(=O)N[C@@H](Cc1ccc(O)cc1)C(=O)N[C@@H](Cc1ccc(O)cc1)C(=O)N[C@@H](C)C(=O)N[C@@H](CCCNC(=N)N)C(N)=O [XXA1] (Ac-RPEIWYAQGLKRFGDEFNAYYAR-NH2)
binding to Bcl-xL in the presence of competitor pro-survival proteins (Bcl-xL): robust binding
non-specific pore forming activities (DHL10 cells): None
depolarization in the Mcl-1 dependent line (in words) [5]: low amount of depolarization

reduction of affinity for Bcl-xL relative to XXA1_Y4eK (Bcl-xL (residues 1-209) [1]): ~ 18 fold
weaker response than XXA1_Y4eK [2]: 3-4 fold
weaker binding to Bcl-2 than parent XXA1_Y4eK (Bcl-2 (residues 1-217) [3]): ~ 5 fold
Molecule: CC[C@H](C)[C@H](NC(C)=O)C(=O)N[C@@H](Cc1c[nH]c2ccccc12)C(=O)N[C@@H](Cc1ccc(O)cc1)C(=O)N[C@@H](C)C(=O)N[C@@H](CCC(N)=O)C(=O)NCC(=O)N[C@@H](CC(C)C)C(=O)N[C@@H](CCCCN)C(=O)N[C@@H](CCCNC(=N)N)C(=O)N[C@@H](Cc1ccccc1)C(=O)NCC(=O)N[C@@H](CC(=O)O)C(=O)N[C@@H](CCC(=O)O)C(=O)N[C@@H](Cc1ccccc1)C(=O)N[C@@H](CC(N)=O)C(=O)N[C@@H](C)C(=O)N[C@@H](Cc1ccc(O)cc1)C(=O)N[C@@H](CCCCN)C(N)=O [Y4eK_18] (Ac-IWYAQGLKRFGDEFNAYK-NH2)

EC50 [4]: 141 ± 50 nM
binding to Bcl-xL relative to XXA1 (in words) (Bcl-xL (residues 1-209) [1]; FP competition with 23-mer fluorescently labeled Bim-BH3): bound more tightly than XXA1
binding to Bcl-2 (in words) (Bcl-2 (residues 1-217) [3]; [12]): bound tighter than XXA1
depolarization of platelets (in words) [6]: potent depolarization
binding to Bcl-w (in words) (Bcl-w (residues 1-164); [12]): bound tighter than XXA1
Ki (Mcl-1 (residues 172-327)): ~31 nM
competition with fluorescently labeled Bim-BH3 for binding to Mcl-1 (in words) (Mcl-1 (residues 172-327)): Neither XXA1 nor XXA1_G2gE could compete
potency relative to Bad [9]: ~ 7 fold
Molecule: CC[C@H](C)[C@H](NC(=O)[C@H](CCC(=O)O)NC(=O)[C@@H]1CCCN1C(=O)[C@H](CCCNC(=N)N)NC(C)=O)C(=O)N[C@@H](Cc1c[nH]c2ccccc12)C(=O)N[C@@H](Cc1ccc(O)cc1)C(=O)N[C@@H](C)C(=O)N[C@@H](CCC(N)=O)C(=O)N[C@@H](CCC(=O)O)C(=O)N[C@@H](CC(C)C)C(=O)N[C@@H](CCCCN)C(=O)N[C@@H](CCCNC(=N)N)C(=O)N[C@@H](Cc1ccccc1)C(=O)NCC(=O)N[C@@H](CC(=O)O)C(=O)N[C@@H](CCC(=O)O)C(=O)N[C@@H](Cc1ccccc1)C(=O)N[C@@H](CC(N)=O)C(=O)N[C@@H](C)C(=O)N[C@@H](Cc1ccc(O)cc1)C(=O)N[C@@H](Cc1ccc(O)cc1)C(=O)N[C@@H](C)C(=O)N[C@@H](CCCNC(=N)N)C(N)=O [XXA1_G2gE] (Ac-RPEIWYAQELKRFGDEFNAYYAR-NH2)
non-specific pore forming activities (DHL10 cells): None
depolarization in the Mcl-1 dependent line (in words) [5]: low amount of depolarization

More lines, now with the values behind:

Molecule: CC[C@H](C)[C@H](NC(=O)[C@H](CCC(=O)O)NC(=O)[C@H](CCCNC(=N)N)NC(=O)[C@H](C)NC(=O)[C@H](Cc1c[nH]c2ccccc12)NC(=O)[C@H](CCC(N)=O)NC(C)=O)C(=O)NCC(=O)N[C@@H](C)C(=O)N[C@@H](CCC(N)=O)C(=O)N[C@@H](CC(C)C)C(=O)N[C@@H](CCCNC(=N)N)C(=O)N[C@@H](CCCNC(=N)N)C(=O)N[C@@H](CCSC)C(=O)N[C@@H](C)C(=O)N[C@@H](CC(=O)O)C(=O)N[C@@H](CC(=O)O)C(=O)N[C@@H](CC(C)C)C(=O)N[C@@H](CC(N)=O)C(=O)N[C@@H](C)C(=O)N[C@@H](CCC(N)=O)C(=O)N[C@@H](Cc1ccc(O)cc1)C(=O)N[C@@H](CCC(=O)O)C(=O)N[C@@H](CCCNC(=N)N)C(N)=O [Puma, reference compound]
EC50 [4]: 663 ± 223 nM
depolarization in the Mcl-1 dependent line (in words) [5]: strong response

Molecule: Puma-BH3, unlabeled 23-residue peptide
Ki (Bcl-xL (residues 1-209) [7]): 2 nM

Molecule: Hrk-BH3, unlabeled 23-residue peptide
Ki (Bcl-xL (residues 1-209) [7]): 10 nM

Molecule: Bim-BH3 with the point mutation I2dY (peptide)
Ki (Bcl-xL (residues 1-209) [7]): < 0.1 nM
fold weaker binding than Bim-BH3 (Bcl-2 (residues 1-217) [8]): 5 fold

Molecule: Bim-BH3 with the point mutation R3bK (peptide)
Ki (Bcl-xL (residues 1-209) [7]): < 0.1 nM

Molecule: Bim-BH3 with the point mutation I3dF (peptide)
Ki (Bcl-xL (residues 1-209) [7]): < 0.1 nM

Molecule: Bim-BH3 with the point mutation E2gG (peptide)
Ki (Bcl-xL (residues 1-209) [7]): < 0.1 nM
fold weaker binding than Bim-BH3 (Bcl-2 (residues 1-217) [8]): 7 fold

Molecule: Ac-IWYAQGLKRFGDEFNAYK-NH2 (designed binder) [Y4eK_18]
Ki (Bcl-xL (residues 1-209) [10]): ~2 nM
fold weaker binding than XXA1_Y4eK (Bcl-2 (residues 1-217) [11]): ~5 fold

Molecule: Ac-WAAQRYGRELRRMSDEFVDSFKK-NH2 [Bad-BH3, unlabeled 23-residue peptide]
Ki (Bcl-xL (residues 1-209) [10]): ≤ 0.1 nM
